Data set [1] is described as follows: Partition coefficient (logP). In kind it is physicochemical. Particulars: octanol/water. The essentials:
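Octanol–water partition coefficient calculated computationally, not measured experimentally.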

Another data set concerns HepG2. Description: Compound was tested for inhibition of L-T3 (triiodothyronine) uptake in human HepG2 hepatoma cells at 10e-5 M. In kind it is functional. The procedure, abridged:
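HepG2 cells kept in DMEM with 10% FCS at 37 °C, grown to confluence (2×10⁶ cells/well), then serum-free overnight. Incubated 2 min at 37 °C in DMEM with 10^-11 M [¹²⁵I]-L-T₃; solvent-matched controls; nondisplaceable uptake from duplicates with 10^-5 M unlabeled L-T₃. Five PBS (pH 7.4) washes at room temperature, 0.1 M NaOH harvest, cell-associated radioactivity counted.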

Broadly, the logP is a log measure of how a compound divides between an organic and an aqueous phase. High values mean a more lipophilic compound, low ones a more hydrophilic compound. For orientation: inhibition means the relative decrease from the control value, in per cent. Read a high inhibition as a strong effect. In the case of `N#Cc1c(Oc2ccccc2)sc(C(=O)c2ccc([N+](=O)[O-])cc2)c1N`, the lipophilicity (logP) in data set [1] turned out to be 4.53. In the data set with HepG2, this molecule showed an inhibition at 10 µM of 18%.

Consider `COC(=O)c1sc(Oc2ccccc2)c(C(N)=O)c1N`, for which the lipophilicity (logP) in data set [1] worked out at 3.11. This molecule also returned an inhibition at 10 µM with HepG2 of 26%.

In turn, `Cc1cccc(Oc2sc(C(=O)c3ccc([N+](=O)[O-])cc3)c(N)c2C#N)c1` showed a logP in data set [1] of 5.03. Besides, the inhibition at 10 µM in the data set with HepG2 was found to be 16%.

`Cc1cccc(Oc2sc(C(=O)c3ccccc3)c(N)c2C#N)c1` had a logP in data set [1] of 5.25. The inhibition at 10 µM with HepG2 is 57%.

The molecule `Cc1cccc(Oc2sc(C#N)c(N)c2C#N)c1` gave a logP in data set [1] of 3.04. Moreover, the inhibition at 10 µM in the data set on HepG2 came out at 26%.

Molecule `COC(=O)c1sc(Oc2ccccc2)c(C#N)c1N` yielded a log partition coefficient (logP) in data set [1] of 3.66. For the same molecule, 10 µM produced 41% inhibition in the data set with HepG2.

The molecule `NC(=O)c1c(Oc2ccccc2)sc(C(=O)c2ccccc2)c1N` registered a logP in data set [1] of 3.6. For the same molecule, the inhibition at 10 µM in the data set on HepG2 was determined as 60%.

Consider `Cc1cccc(Oc2sc(C(N)=O)c(N)c2C#N)c1`, for which the logP in data set [1] was 2.69. This molecule returned an inhibition at 10 µM in the data set on HepG2 of 23%.

In turn, `N#Cc1sc(Oc2ccccc2)c(C#N)c1N` registered a lipophilicity (logP) in data set [1] of 2.54. Besides, the inhibition at 10 µM in the data set on HepG2 stood at 21%.

The molecule `COC(=O)c1sc(Oc2cccc(C)c2)c(C(N)=O)c1N` showed a logP in data set [1] of 3.61. This molecule showed an inhibition at 10 µM in the data set on HepG2 of 40%.

On to `COC(=O)c1sc(Oc2cccc(C)c2)c(C#N)c1N`, for which the logP in data set [1] was determined as 4.16. The inhibition at 10 µM with HepG2 was found to be 19%.

In turn, `N#Cc1c(Oc2ccccc2)sc(C(=O)c2ccccc2)c1N` had a lipophilicity (logP) in data set [1] of 4.75. For the same molecule, testing at 10 µM with HepG2 gave an inhibition of 61%.

On to `N#Cc1c(Oc2ccccc2)sc(C(N)=O)c1N`, for which, in data set [1], the logP was found to be 2.19. In the data set on HepG2, this molecule gave an inhibition at 10 µM of 14%.

For the origin of these results see ChEMBL document CHEMBL1132218, “3-Amino-5-phenoxythiophenes: syntheses and structure-function studies of a novel class of inhibitors of cellular L-triiodothyronine uptake” (J Med Chem, 1999).
